Results as given in paper PMC11293135 (Journal of Nanobiotechnology, 2024).
Counter-ions that a name gives are not always drawn.

Tests used:
[1] = tested on: 4T1 cells; assay: In vitro cytotoxicity, CCK-8 assay; assay type: cell-based, murine; settings: concentrations up to 50 μM, three days
Summary of the method: (§1)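 4T1 and HC11 cells were grown in RPMI-1640 with 10% FBS at 37 °C and 5% CO2. Cells were exposed to the azido-sugar test compound at 0–50 μM for 3 days. Viability was read by CCK-8.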

[2] = tested on: HC11 cells; assay: In vitro cytotoxicity, CCK-8 assay; assay type: cell-based, mouse; settings: concentrations up to 50 μM, three days
Summary of the method: as §1

[3] = tested on: PD-L1; settings: DOX treatment; ref [41], [42]; cited from earlier work
[4] = tested on: 4T1 tumor-bearing mice; assay: Treatment-related toxicity; assay type: in vivo, BALB/c mice; settings: 5 mg/kg
Summary of the method: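 Female BALB/c mice bearing ~150 mm3 s.c. 4T1 tumors were split into 5 groups (n = 5). Click groups were pretreated with azido-sugar 40 mg/kg i.p. daily for 3 days; others received PBS. Treatments at 5 mg/kg i.v. were given every 7 days. Body weight was recorded every 2 days for 14 days. Major organs were fixed in 4% paraformaldehyde, paraffin-embedded, and H&E stained.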

[5] = tested on: DCs from TDLNs; assay: DC maturation in TDLNs by flow cytometry; assay type: in vivo, BALB/c mice; settings: mean ± SD, n = 5
Summary of the method: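 Female BALB/c mice (5–6 weeks) received 1.0 × 10^6 4T1 cells s.c. in the flank. Once tumors reached ~150 mm3, click groups got azido-sugar 40 mg/kg i.p. daily for 3 days and others got PBS. All groups then received 5 mg/kg i.v. every 7 days (n = 5). TDLNs were digested with collagenase IV (37 °C, 1 h) and strained at 70 μm. Mature DCs were gated CD40+CD80+MHC II+CCR7+. Mean ± SD reported.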

[6] = tested on: 4T1 tumor-bearing mice; assay: In vivo MR-T1 mapping imaging; set-up: species or system BALB/c mice; settings: by 3 h post-injection, 1 mg/kg i.v., n = 3
Summary of the method: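 4T1 flank tumors were raised in female BALB/c mice (1.0 × 10^6 cells s.c.), n = 3 per group. The click group received azido-sugar 40 mg/kg i.p. once daily for 3 days; the other groups received PBS. Mice were then injected i.v. with 150 μL (1 mg/kg) of Gd probe or Gd-DOTA. T1 mapping was done before injection and at 1, 2, 3 and 4 h, and tumor 1/T1 values were quantified.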

CC(=O)OC[C@H]1OC(OC(C)=O)[C@@H](NC(=O)CN=[N+]=[N-])[C@@H](OC(C)=O)[C@@H]1OC(C)=O (stereo partly shown) [Ac4ManNAz, tetraacetyl-N-azidoacetylmannosamine]
Cytotoxicity to 4T1 cells [1]: no significant harm | Cytotoxicity to HC11 cells [2]: no significant harm

COc1cccc2c1C(=O)c1c(O)c3c(c(O)c1C2=O)C[C@@](O)(C(=O)CO)C[C@@H]3O[C@H]1C[C@H](N)[C@H](O)[C@H](C)O1 [DOX, Doxorubicin hydrochloride]
PD-L1 expression of 4T1 cells [3]: elevation in PD-L1 expression | Body weight change ([4]; measured every two days for 14 days, n = 5): severe weight loss | H&E analyses on major organs compared to PBS-treated mice ([4]; end of antitumor study): substantial damage | MHC-II expression in TDLNs [5]: 45.04 ± 1.85%

O=C([O-])CN1CCN(CC(=O)[O-])CCN(CC(=O)[O-])CCN(CC(=O)[O-])CC1.[Gd+3] [Gd-DOTA]
Tumor MR signal [6]: returned to baseline levels
